High-throughput results from PubChem.
An excerpt weighted towards active compounds, which were near 3.1% of everything screened.
UBC13 polyUb = human UBC13 polyubiquitination inhibition. P61088. UBC13 polyubiquitin chain formation, TR-FRET. inhibition, % at 20 µM. 330,000 tested, 0.47% active. AID 485273; in the data active = inhibition above about 45%, passing the limit was not always enough
SENP8 block-1 = SENP8 protease inhibition | purified SENP8, Z-RLRGG-aminoluciferin cleavage, luminescence | inhibition, % at 10 µM | 330,000 tested, 1.2% active | AID 2540; in the data active = inhibition above about 50%
Target sequence (Q96LD8 whole entry, looked up): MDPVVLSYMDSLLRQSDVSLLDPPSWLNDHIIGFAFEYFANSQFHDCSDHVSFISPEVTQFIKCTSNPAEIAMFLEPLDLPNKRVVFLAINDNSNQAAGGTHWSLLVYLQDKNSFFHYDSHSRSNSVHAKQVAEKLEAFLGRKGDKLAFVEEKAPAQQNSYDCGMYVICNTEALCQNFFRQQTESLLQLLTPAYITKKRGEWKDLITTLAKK
Apaf-1 inh = human Apaf-1 inhibition | 330,000 tested, 0.71% active | O14727 | AID 489030 | inhibition, % at 20 µM | reconstituted apoptosome caspase-3 activity, DEVD-Rh110 fluorescence; active = inhibition of at least 40% at 20 µM;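 note: plate controls were DMSO wells for no effect and DEVD-CHO caspase inhibitor wells for full effect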
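Material: reconstituted apoptosome with Apaf-1, cytochrome c, caspase-9, procaspase-3, dATP. Technique: Rh110 fluorescence intensity. Buffer or medium: pH 7.5 Hepes buffer with CHAPS, BSA, DTT. Times: 30 min plus 50 min, RT.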
SENP8 block-2 = SENP8 (human) protease inhibition. Q96LD8. recombinant SENP8, Nedd8 substrate fluorescence. inhibition, % at 20 µM. 360,000 tested, 0.64% active; in the data active = inhibition mostly above about 40%, no sharp cut-off; inactive = mostly below about 27%
SENP7 inh = blocks the human protease SENP7; Q9BQF6; recombinant SENP7, Z-RLRGG-aminoluciferin luminescence, 40 min; inhibition, % at 5 µM; 330,000 tested, 1.5% active;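 active = inhibition above about 50% at the single test dose, limit read from the data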;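 note: plate controls were DMSO with enzyme for no effect and no enzyme buffer wells for full effect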
SENP6 block = SENP6 protease inhibition; 330,000 tested, 1.8% active; AID 2599; Recombinant SENP6 catalytic domain, aminoluciferin luminescence; inhibition, % at 10 µM;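 active = inhibition above about 50% at the single tested dose, limit read from the data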;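 note: plate controls were DMSO wells with enzyme for no effect and DMSO wells lacking enzyme for full effect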
Target sequence (Q9GZR1 628-1112 limits assumed): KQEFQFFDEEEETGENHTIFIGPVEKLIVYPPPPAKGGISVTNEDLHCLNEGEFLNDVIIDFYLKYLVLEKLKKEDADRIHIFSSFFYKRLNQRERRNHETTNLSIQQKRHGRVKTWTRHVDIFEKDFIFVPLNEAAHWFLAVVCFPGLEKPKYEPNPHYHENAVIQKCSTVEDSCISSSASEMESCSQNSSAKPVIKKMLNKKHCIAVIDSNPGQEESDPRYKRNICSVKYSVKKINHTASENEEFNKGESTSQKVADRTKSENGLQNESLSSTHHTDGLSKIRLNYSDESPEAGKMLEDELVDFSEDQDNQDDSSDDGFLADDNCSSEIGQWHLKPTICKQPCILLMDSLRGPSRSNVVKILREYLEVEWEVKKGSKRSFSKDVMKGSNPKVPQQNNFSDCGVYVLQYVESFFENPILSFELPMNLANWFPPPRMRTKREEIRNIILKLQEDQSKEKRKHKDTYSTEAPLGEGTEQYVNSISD
SENP8 conf = confirmation of human SENP8 protease inhibitors; shares compounds with SENP7 inh; Recombinant SENP8, Z-RLRGG-aminoluciferin luminescence, 60 min; inhibition, % at 12.5 µM; 6,200 tested, 40% active;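 active = mean inhibition across replicates above about 50%, limit read from the data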
SENP6 conf = human SENP6 inhibition, confirmed | inhibition, % at 12.5 µM | shares compounds with SENP7 inh | recombinant SENP6, Z-RLRGG-aminoluciferin luminescence | 6,200 tested, 58% active | AID 488915
SENP7 confirm = confirmation of human SENP7 protease inhibitors | AID 488917 | inhibition, % at 12.5 µM | 6,200 tested, 69% active | shares compounds with SENP7 inh | recombinant SENP7, Z-RLRGG-aminoluciferin luminescence, 40 min
Casp3 select = inhibits human caspase-3 in SENP selectivity test. purified caspase-3, Z-DEVD-aminoluciferin luminescence, 60 min. AID 488918. 6,200 tested, 60% active. shares compounds with SENP7 inh. inhibition, % at 12.5 µM;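 active = mean inhibition above about 50%, limit read from the data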;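 note: plate controls were enzyme with DMSO for no effect and wells without caspase-3 for full effect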
SENP luc ctr = luminescence interference (SENP counter-screen); shares compounds with SENP7 inh; Pre-incubated SENP8/Z-RLRGG-aminoluciferin, luciferase luminescence interference; inhibition, % at 12.5 µM; 6,200 tested, 39% active;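 active = mean inhibition above about 50% when retested at one dose, limit read from the data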;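 note: plate controls were DMSO wells with completed reaction for no effect and substrate without enzyme for full effect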
* = called active by the depositor; . = not tested or not shown.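 Rule for the calls, unless noted: active = mean inhibition above about 50% in the one-dose retest (limit read from the data); inactive = the rest.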

SMILES | UBC13 polyUb | SENP8 block-1 | Apaf-1 inh | SENP8 block-2 | SENP7 inh | SENP6 block | SENP8 conf | SENP6 conf | SENP7 confirm | Casp3 select | SENP luc ctr
Cc1ccc(C2CCN(C(=O)Nc3ccc(F)cc3)C2)cc1 (stereo not drawn) | 12 | -5 | -1 | 12 | 4 | 61* | 9 | 1 | 13 | 18 | 12
Cc1ccccc1-c1nc2cc(N)ccc2o1 | 16 | 60* | -20 | -264 | 74* | 72* | 9 | 9 | -3 | 0 | 1
COc1cccc2c1-c1c(C(=O)O)cccc1C2=O | -8 | 7 | 2 | 7 | 0 | 4 | . | . | . | . | .
O=C(O)c1cc(N/N=C/c2ccc(OCc3ccccc3)cc2)ccc1Cl | -9 | 72* | -1 | -8 | 30 | 56* | 60* | 54* | 74* | 15 | 69*
CCCCOc1ccc(C(=O)Nc2ccncc2)cc1 | 8 | 43 | 2 | 13 | 38 | 57* | 45 | 40 | 77* | 52* | 22
Cc1ccc(N2Cc3ccccc3C2=O)cc1 | 4 | 89* | 5 | -19 | 94* | 93* | 91* | 93* | 101* | 95* | 54*
COc1ccc(Cn2c(O)c(C=Nc3ccc(O)cc3)c3ccccc3c2=O)cc1 | 0 | 3 | 16 | -24 | 47 | 67* | 5 | 36 | 10 | 4 | 0
CCc1ccc(-c2cn3nc(C)c(C)nc3n2)cc1 | -3 | 27 | 6 | -276 | -1 | 23 | . | . | . | . | .
O=C(Nc1nnc(-c2ccco2)o1)c1ccc2ccccc2c1 | -13 | 47 | -4 | 10 | 18 | 71* | 25 | 18 | 14 | 36 | 9
COc1ccc(-c2nc3ccccc3c(=O)[nH]2)cc1 | -3 | 22 | -11 | 0 | 61* | 52* | 3 | 38 | 77* | 37 | 0
CN(C)c1ccc(C=C(C#N)C(=O)c2ccccc2)cc1Br | . | . | . | -52 | . | . | . | . | . | . | .
Cc1nc(-c2ccccc2)sc1C(=O)NN | 5 | -5 | -5 | 1 | -5 | -2 | . | . | . | . | .
COc1ccc(-c2csc(C)n2)cc1 | 2 | -11 | 8 | 16 | 19 | -34 | . | . | . | . | .
Cc1cccc(/C=C2\CCC(C3CCCC3)C2=O)c1 (stereo not drawn) | 2 | 4 | -1 | 11 | 7 | 33 | . | . | . | . | .
CCOC(=O)[C@]12CCC=C1N(Cc1cccc3ccccc13)C(=O)[C@H](CC(=O)N1CCN(C(=O)c3ccco3)CC1)C2 | . | . | . | 16 | . | . | . | . | . | . | .
COCCNC(=O)c1cc2nc3c(c(C(F)(F)F)n2n1)CCc1ccccc1-3 | 21 | -7 | 0 | -428 | -8 | -14 | . | . | . | . | .
O=C(Nc1cc(Cl)ccc1Cl)c1ccco1 | 1 | -1 | -3 | 25 | 1 | -11 | . | . | . | . | .
Cc1cc(Cl)c(O)c(-n2nc3ccccc3n2)c1 | -7 | 20 | 7 | 15 | 71* | 27 | 1 | 12 | 44 | 37 | 4
O=C(Cn1cc(C(=O)c2ccco2)c2ccccc21)NC1CCCC1 | 27 | -6 | -1 | -48 | -4 | -4 | . | . | . | . | .
CN1CCc2nc(SCc3ccc(Cl)cc3)c(C#N)c(-c3cccs3)c2C1 | -23 | 69* | 83* | . | 38 | 76* | -4 | 2 | 11 | 4 | 2
O=C(Nc1sc2c(c1C(=O)O)CCC2)c1ccco1 | 2 | 91* | -6 | -81 | 91* | 97* | 94* | 94* | 101* | 96* | 93*
COc1ccc(-c2ccc(NC(=O)c3ccco3)cc2)nn1 | 2 | 90* | -5 | -38 | 94* | 91* | 90* | 90* | 99* | 96* | 68*
O=C(Nc1cccnc1)c1ccc2ccccc2c1O | -8 | 85* | 10 | -496 | 88* | 94* | 93* | 92* | 100* | 93* | 87*
CC1(C(=O)NCc2cccc3ccccc23)CCN1Cc1cccc2c1OCO2 (stereo not drawn) | . | . | . | 21 | . | . | . | . | . | . | .
C/C(=N\NC(=O)c1ccc2c(c1)OCCO2)c1ccccc1 | 4 | 86* | -5 | 16 | 96* | 89* | 2 | 87* | 99* | 94* | 82*
SMILES | UBC13 polyUb | SENP8 block-1 | Apaf-1 inh | SENP8 block-2 | SENP7 inh | SENP6 block | SENP8 conf | SENP6 conf | SENP7 confirm | Casp3 select | SENP luc ctr
Cc1ccc2nc(-c3ccc(NC(=O)CSc4nc(N)cc(=O)[nH]4)cc3)sc2c1 | 7 | 10 | -18 | -418 | 2 | 17 | . | . | . | . | .
O=C(Nc1ccc2c(c1)CCC2)c1ccc(Br)o1 | -2 | 79* | 12 | 24 | 89* | 90* | 88* | 87* | 99* | 86* | 87*
CC1(C)NC(=O)N(CC(=O)N2CCC(Cc3ccccc3)CC2)C1=O | 1 | -4 | 1 | 5 | -9 | -7 | . | . | . | . | .
CN(C)c1ccc(/C=N/n2ncc3ccccc32)cc1 | 6 | 68* | 11 | -252 | 2 | 76* | -5 | 85* | 97* | 70* | 43
C=CCn1c(=O)c(C(=O)Nc2cccnc2)c(O)c2ccccc21 | 10 | -2 | 3 | -16 | 3 | -15 | . | . | . | . | .
COc1ccc(-c2csc(C(C)(O)c3cccnc3)n2)cc1 (stereo not drawn) | . | . | . | 8 | . | . | . | . | . | . | .
C#CCOCCOCCOCCNc1nc(N2CCN(C(=O)C([C@@H](C)CC)n3cc(C(N)CC(C)C)nn3)CC2)nc(N2CCN(C(=O)[C@H](CCC(=O)O)n3cc(C(N)Cc4ccc(O)cc4)nn3)CC2)n1 (stereo partly drawn) | 14 | 5 | -9 | 23 | -8 | -20 | . | . | . | . | .
O=C(COc1ccc2c(c1)CCC2)Nc1ccccn1 | -2 | 95* | 7 | 6 | 99* | 97* | 97* | 98* | 101* | 97* | 96*
CCc1ccc(NSc2ccccc2[N+](=O)[O-])cc1 | 4 | 2 | 2 | 26 | 56* | -15 | 7 | 8 | -7 | 0 | 1
c1c2c(cc3sc(N4CCCCC4)nc13)OCO2 | -7 | 96* | 5 | -9 | 99* | 101* | 97* | 99* | 103* | 98* | 95*
COc1ccccc1OCCn1nc2ccccc2c1OC | . | . | . | -24 | . | . | . | . | . | . | .
Cc1ccc(-c2nn3c(=O)c(C)nnc3s2)cc1 | -4 | 1 | -25 | 3 | 3 | 5 | . | . | . | . | .
